Screens from PubChem.
The list is not random: actives were taken first. Their share in the collection is about 2.5%.
SENP7 inh – SENP7 protease inhibitors, primary screen, biochemical, luminescence, uHTS | Sentrin-specific protease 7 (Homo sapiens), Q9BQF6 | recombinant SENP7, Z-RLRGG-aminoluciferin luminescence, 40 min | inhibition, % at 5 µM | 1.5% of 330,000 active;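 active = inhibition above about 50% at the single test dose, limit read from the data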
Target sequence (Q9BQF6 706-1050 limits assumed): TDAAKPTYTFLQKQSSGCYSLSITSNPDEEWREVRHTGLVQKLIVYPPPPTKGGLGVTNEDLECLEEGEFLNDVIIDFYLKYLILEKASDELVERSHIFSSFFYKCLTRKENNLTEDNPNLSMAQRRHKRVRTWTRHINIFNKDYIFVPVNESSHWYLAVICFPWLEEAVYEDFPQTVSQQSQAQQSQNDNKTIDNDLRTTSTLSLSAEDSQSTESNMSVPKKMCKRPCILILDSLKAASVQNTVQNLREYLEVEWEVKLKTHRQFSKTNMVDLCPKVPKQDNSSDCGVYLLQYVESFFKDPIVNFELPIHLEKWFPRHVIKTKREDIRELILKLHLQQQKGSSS
SENP8 block-1 – SENP8 protease inhibitors, primary screen, biochemical, luminescence. 1.2% of 330,000 active. Sentrin-specific protease 8 (Homo sapiens), Q96LD8. purified SENP8, Z-RLRGG-aminoluciferin cleavage. inhibition, % at 10 µM. AID 2540, 2010; in the data active = inhibition above about 50%
SENP6 block – SENP6 protease inhibitors, primary screen, biochemical, luminescence, uHTS. 1.8% of 330,000 active. Sentrin-specific protease 6 (Homo sapiens), Q9GZR1. Recombinant SENP6 catalytic domain, aminoluciferin luminescence. inhibition, % at 10 µM;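 active = inhibition above about 50% at the single tested dose, limit read from the data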
SENP8 block-2 – human SENP8 protease inhibitors, primary screen, biochemical, fluorescence, Nedd8 protein substrate, uHTS; recombinant SENP8; inhibition, % at 20 µM; 0.64% of 360,000 active; AID 602440, 2012; in the data active = inhibition mostly above about 40%, no sharp cut-off; inactive = mostly below about 27%
SENP1 inh – human SENP1 catalytic domain inhibitors, primary screen, biochemical, FRET, uHTS. 0.21% of 360,000 active. Sentrin-specific protease 1 (Homo sapiens), Q9P0U3. recombinant SENP1 catalytic domain, CyPet-SUMO1-YPet FRET cleavage. inhibition, % at 10 µM;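 active = inhibition at least 30% at 10 µM, raw YFP signal under a set limit, fluorescence ratio 0.5 to 1.5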
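Material – human SENP1 catalytic domain · Input – SENP1 enzyme, 20 pM final · Compound dosing – single concentration of 10 µM compound, 0.5% DMSO final · Timing – enzyme reaction for 50 min at room temperature, dark · Measured by – FRET fluorescence in CFP and YFP emission channels · Control set – no-enzyme wells low, DMSO-plus-enzyme wells high control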
SENP8 confirm – SENP8 protease inhibitors, retest, confirmation, biochemical, luminescence, single concentration | inhibition, % at 12.5 µM | AID 488912, 2010 | Recombinant SENP8, Z-RLRGG-aminoluciferin luminescence, 60 min | shares compounds with SENP7 inh | 40% of 6,200 active;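 active = mean inhibition across replicates above about 50%, limit read from the data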
SENP6 conf – SENP6 protease inhibitors, confirmation, biochemical, luminescence, single concentration; shares compounds with SENP7 inh; recombinant SENP6, Z-RLRGG-aminoluciferin luminescence; inhibition, % at 12.5 µM; 58% of 6,200 active; AID 488915, 2010
SENP7 conf – SENP7 protease inhibitors, retest, confirmation, biochemical, luminescence, single concentration; shares compounds with SENP7 inh; recombinant SENP7, Z-RLRGG-aminoluciferin luminescence, 40 min; inhibition, % at 12.5 µM; 69% of 6,200 active; AID 488917, 2010
Casp3 select – caspase-3 protease inhibitors, confirmation, selectivity assay for SENP inhibitor project, biochemical, single concentration. inhibition, % at 12.5 µM. AID 488918, 2010. shares compounds with SENP7 inh. 60% of 6,200 active. purified caspase-3, Z-DEVD-aminoluciferin luminescence, 60 min;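 active = mean inhibition above about 50%, limit read from the data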
Target sequence (P42574 28-227 limits assumed): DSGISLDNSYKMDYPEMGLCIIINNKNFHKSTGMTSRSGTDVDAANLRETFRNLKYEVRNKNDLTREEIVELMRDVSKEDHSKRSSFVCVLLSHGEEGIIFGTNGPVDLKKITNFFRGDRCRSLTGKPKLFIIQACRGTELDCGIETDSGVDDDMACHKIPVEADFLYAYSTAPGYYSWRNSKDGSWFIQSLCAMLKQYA
Luc interf – luminescence interference (SENP counter-screen); 39% of 6,200 active; Pre-incubated SENP8/Z-RLRGG-aminoluciferin, luciferase luminescence interference; AID 488919; inhibition, % at 12.5 µM; shares compounds with SENP7 inh;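 active = mean inhibition above about 50% when retested at one dose, limit read from the data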
A number is an active result; – = inactive; · = not tested or not shown.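 The calls were made as follows, unless noted: active = mean inhibition above about 50% in the one-dose retest (limit read from the data); inactive = the rest.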

SMILES	SENP7 inh	SENP8 block-1	SENP6 block	SENP8 block-2	SENP1 inh	SENP8 confirm	SENP6 conf	SENP7 conf	Casp3 select	Luc interf
COc1ccc(NC(=O)Nc2cccc(OC)c2)cc1	–	–	–	–	–	·	·	·	·	·
Cc1ccc(C(=O)Nc2ncc(C)s2)o1	67	–	60	–	–	62	58	87	90	67
Fc1ccc2nc(Nc3nc4cc5c(cc4s3)OCCO5)sc2c1	–	52	71	–	–	–	–	–	–	–
c1ccc(-c2nc3ccccc3o2)nc1	–	–	–	–	–	·	·	·	·	·
Clc1ccc(OCc2nc(-c3ccccn3)no2)c(Br)c1	90	91	95	–	–	82	95	99	86	75
CCCNC(=O)c1cc(C2CCCCN2C(=O)CCCc2ccccc2)on1 (stereo unspecified)	·	·	·	–	–	·	·	·	·	·
CSCc1ccc(C(=O)NC(C)c2cnn(-c3ccccn3)c2C)o1 (stereo unspecified)	–	–	–	–	–	·	·	·	·	·
CS(=O)(=O)N1N=C(c2ccc(Br)cc2)CC1c1cccs1 (stereo unspecified)	–	–	61	–	–	–	–	83	56	–
CC1CCN(C(=O)c2nc[nH]c2C(=O)O[C@H](C)c2ccccc2)CC1	–	–	–	–	–	·	·	·	·	·
COc1ccc(-c2cc(C(=O)N3CCCC3)no2)cc1	53	–	74	–	–	–	52	86	80	–
Cc1ccccc1-c1cnc(C(O)c2ccc(C(C)(C)C)cc2)[nH]1 (stereo unspecified)	·	·	·	–	–	·	·	·	·	·
Cn1cc(Cl)c(C(=O)N/N=C/c2ccc3c4c(cccc24)CC3)n1	53	–	–	–	–	–	–	–	–	–
CN(C)c1oc(-c2cccs2)nc1C#N	–	–	–	–	–	·	·	·	·	·
CC(C)C[C@H]1CNC(=S)N1C[C@H]1CCCN1C[C@H](Cc1ccccc1)N1C[C@H](CC(C)C)N(CCc2ccccc2)C1=S	·	·	·	–	–	·	·	·	·	·
Fc1ccccc1Cc1noc(CN2CCC(OCc3cccnc3)CC2)n1	–	–	–	–	–	·	·	·	·	·
c1ccc2sc(Nc3nc4cc5c(cc4s3)OCO5)nc2c1	64	–	–	–	–	–	–	–	–	–
COc1nc(C)ccc1-c1noc(-c2ccccn2)n1	53	–	–	–	–	–	51	86	83	–
O=C(Nc1ccc(-c2nc3cc(Cl)ccc3o2)cc1)C1CCCO1 (stereo unspecified)	70.0	–	–	–	–	–	–	–	–	–
c1ccc(-c2nc(-c3ccc(-c4ccon4)s3)no2)cc1	80	–	55	–	–	–	–	–	–	–
O=C1c2cc(O)cc(O)c2C(=O)c2c1cc(O)c([C@@H](CO)CCO)c2O	–	–	–	–	–	·	·	·	·	·
CCC(=O)c1ccc(SC(=O)N(C)C)cc1O	–	–	–	–	–	·	·	·	·	·
COc1ccc(-c2csc(NC(=O)CSc3nc(C)nc4sc(C(=O)O)c(C)c34)n2)cc1	–	–	–	–	–	·	·	·	·	·
CC(=O)OC(C(=O)Nc1nccs1)c1ccccc1 (stereo unspecified)	–	–	–	–	–	·	·	·	·	·
CCOC(=O)c1ccc(NC(=O)c2cnccn2)cc1	–	–	–	–	–	·	·	·	·	·
O=c1c(-c2ccc(F)cc2)coc2cc(O)ccc12	–	82	86	–	–	90	90	99	94	90
SMILES	SENP7 inh	SENP8 block-1	SENP6 block	SENP8 block-2	SENP1 inh	SENP8 confirm	SENP6 conf	SENP7 conf	Casp3 select	Luc interf
Cc1cc(N/C=C/C(=O)c2ccccc2)ccc1Br	80	62	67	–	–	–	–	–	–	–
COc1ccc(/C=N/Nc2nonc2N)c(OC)c1	–	–	–	–	–	·	·	·	·	·
Cc1cc(SCC(=O)NCC(c2cccs2)N2CCOCC2)c(C)cc1Br (stereo unspecified)	–	–	–	–	–	·	·	·	·	·
Clc1c(-c2ccccc2)nc2ccccn12	54.5	55.4	64.7	–	–	–	–	79.7	65.8	–
O=C(Nc1ccc(NC(=O)c2ccco2)cc1)c1ccc2c(c1)OCO2	62	–	54	–	–	–	–	–	–	–
CCC(C)(C)c1ccc2c(c1)C(=O)c1ccccc1C2=O	77	79	93	–	–	–	84	86	96	80
C#Cc1cccc(NC(=O)c2ccc3c(c2)C(=O)N(Cc2cccnc2)C3=O)c1	75	–	60	–	–	–	–	88	54	56
Nc1nc2n(n1)C(c1cccc(Cl)c1)CC(c1ccc(F)cc1)N2 (stereo unspecified)	65	–	–	–	–	–	–	–	–	–
O=C(Nc1ccc(C(=O)Oc2ccccc2)c(O)c1)c1ccco1	82	73	91	–	–	80	81	96	66	–
Cc1ccc(-c2nnc(-c3cccc(Br)c3)o2)cc1	60	–	74	–	–	–	–	–	–	–
CCCSc1nn2c(=O)c3ccccc3nc2s1	–	–	64	–	–	67	65	89	83	65
Cc1ccc(SCc2cn3c(C)csc3n2)cc1	85	75	84	–	–	80	80	96	86	86
COc1cccc(N2C(=NC(=O)C3CCCO3)SC3CS(=O)(=O)CC32)c1 (stereo unspecified)	–	–	–	–	–	·	·	·	·	·
COC(=O)c1ccc(C)c(-n2c(C)cc(C=O)c2C)c1	–	–	–	–	–	·	·	·	·	·
CN(Cc1cn[nH]c1-c1cc2ccccc2o1)CC1CCOCC1	–	–	–	–	–	·	·	·	·	·
Cn1nccc1C(=O)Oc1ccc(/C=N/NC(=O)c2ccccc2O)cc1	–	–	–	–	–	·	·	·	·	·
O=C(Nc1cccnc1Cl)c1cc2ccccc2o1	63	–	70	–	–	60	61	89	81	72
